Screening results from PubChem BioAssay.
A selection: hits, their analogues and other compounds. The true share with any hit is near 4.5%.
GPR7 antagonist – antagonists of human GPR7 (neuropeptides B/W receptor 1); P48145; inhibition, % at 4.4 µM; GPR7-expressing cells, fluorescence antagonist assay; actives 1.1% (n = 290,000); in the data active = inhibition above about 16%, passing the limit was not always enough;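 note: cells stimulated with the agonist NPW; 0% = agonist with vehicle and 100% = vehicle without agonist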
OX1R antag-1 – antagonists of human orexin 1 receptor; O43613; AID 434989; actives 0.43% (n = 330,000); CHO/OX1R cells, Fluo-8 calcium fluorescence, orexin A; inhibition, % at 5 µM;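 active = inhibition above its plate's threshold, mean inhibition of all tested compounds on the plate plus 3 SD, cut at about 37% in these data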;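 note: 0% = orexin A challenge wells and 100% = SB-334867-A antagonist wells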
Target sequence (O43613 whole entry, looked up): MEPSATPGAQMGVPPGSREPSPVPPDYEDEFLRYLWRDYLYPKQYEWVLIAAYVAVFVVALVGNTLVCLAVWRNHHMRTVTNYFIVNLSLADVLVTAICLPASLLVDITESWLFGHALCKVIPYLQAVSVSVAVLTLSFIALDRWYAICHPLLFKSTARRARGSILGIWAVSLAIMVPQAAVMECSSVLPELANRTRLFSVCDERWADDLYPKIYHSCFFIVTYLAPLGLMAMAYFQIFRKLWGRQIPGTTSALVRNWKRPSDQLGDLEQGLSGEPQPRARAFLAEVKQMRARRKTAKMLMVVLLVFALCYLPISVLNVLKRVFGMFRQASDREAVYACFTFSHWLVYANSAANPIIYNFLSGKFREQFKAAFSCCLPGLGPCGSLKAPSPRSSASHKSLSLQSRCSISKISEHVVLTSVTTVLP
TAAR1 ag – agonists of human TAAR1; Q96RJ0; CHO RD-HGA16 TAAR1, Fluo-8 calcium fluorescence; vehicle wells 0%, saturating PEA agonist 100%; activation, % at 3 µM; actives 0.99% (n = 360,000);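 active = activation above the mean activation of all test compounds in the run plus 3 SD, cut at about 38% in these data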
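Assay system – CHO-derived RD-HGA16 cells with stable Gα16 and human TAAR1 · Compound dosing – one-point dosing at 3 µM (nominal) · Incubation – 17-24 h seeding, 75 min 37 °C dye, 30 min RT · Measured by – kinetic Fluo-8 calcium fluorescence · Control set – DMSO vehicle as 0%, PEA at EC100 as 100% · Repeats – single well for each compound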
OX1R antag-2 – OX1R (human) antagonism; O43613; OX1R-expressing cells, FRET antagonist read-out; inhibition, % at 6.6 µM; actives 1.8% (n = 330,000); in the data active = inhibition mostly above about 38%, no sharp cut-off; inactive = mostly below about 40%;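 note: 0% = agonist challenge alone and 100% = reference antagonist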
CHO parental Ca – counter-screen: ATP calcium response change in parental CHO cells. parental CHO-K1, ATP-induced calcium, Fluo-8 fluorescence. inhibition, % at 5.6 µM. actives 0.63% (n = 330,000);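 active = inhibition above that plate's mean sample inhibition plus 3 SD, cut at about 26% in these data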;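 note: 0% = ATP-challenged DMSO wells and 100% = DMSO wells without ATP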
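Material – parental CHO cells · Reagent – ATP stimulus · Compound – single nominal dose of 5.6 µM per compound · Detection – Fluo-8 fluorescence · Read-out basis – percent inhibition of calcium signal · Controls – ATP-challenged DMSO wells low, unchallenged DMSO wells high · Repeats – no replicates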
TAAR1 antagonist – antagonists of human TAAR1; inhibition, % at 3 µM; Q96RJ0; CHO RD-HGA16 TAAR1, Fluo-8 calcium fluorescence, antagonist; actives 1.5% (n = 360,000);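 active = inhibition above a per-plate cutoff, the mean inhibition of test compounds on that plate plus 3 SD, cut at about 49% in these data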;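 note: 0% = DMSO plus EC80 beta-PEA response and 100% = DMSO alone without agonist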
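Test system – hTAAR1-expressing CHO RD-HGA16 cells, Gα16-coupled · Reagent – β-PEA at EC80 concentration, post-compound challenge · Compound dosing – 3 µM, single point · Timing – 140 s kinetic read after compound, 140 s after agonist · Detection – Fluo-8 intracellular calcium dye fluorescence, real-time kinetic reads · Control set – DMSO and EC80 PEA controls · Repeats – n of 1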
Active calls of the source: *; nt = no result given.

SMILES | GPR7 antagonist | OX1R antag-1 | TAAR1 ag | OX1R antag-2 | CHO parental Ca | TAAR1 antagonist
COc1ccccc1Nc1nn2c(=O)c3ccc(C(=O)N4CCCC(C)C4)cc3nc2s1 (stereo not drawn) | -4 | -10 | 6 | 23 | -3 | 50*
Cc1ccc(C(=O)c2coc3c2C(=O)C(=O)c2ccccc2-3)cc1 | 11 | 1 | 13 | 47* | -25 | 22
COC(=O)[C@]1(C)N[C@H](CN(C)C(=O)Nc2ccc(C)cc2)[C@@H]2C(=O)N(C)C(=O)[C@@H]21 | nt | -10 | 1 | -1 | -3 | -15
O=C(c1cc(-c2ccncc2)nc2ccc(Br)cc12)N1CCN(Cc2ccc3c(c2)OCO3)CC1 | -5 | -22 | 15 | 10 | -14 | 62*
O=C(Nc1ccccc1)c1nc[nH]c1C(=O)Nc1ccccc1F | nt | nt | 2 | nt | nt | -5
COC(=O)C1=C(C)NC(=S)NC1c1ccc(-c2cc(Cl)ccc2Cl)o1 (stereo not drawn) | -5 | -15 | 6 | 56* | -1 | -30
CC(=O)c1ccc(NC(=O)Nc2ccc([N+](=O)[O-])cc2)cc1 | -3 | 17 | 2 | 29 | 35* | -7
O=S(=O)(c1cccc2nsnc12)N1CCCC1 | -10 | -5 | 7 | 19 | 0 | -1
COc1cccc(-c2nc(-c3ccc(NC(=O)c4cccs4)cc3)no2)c1 | -6 | -26 | 6 | 24 | -24 | 51*
COc1ccc(OCCSc2nc3ccccc3n2CCC(=O)O)cc1 | -4 | 23 | -1 | 54* | 7 | 6
COc1ccc(-c2nc3ccc(C)cn3c2NCc2ccccc2)cc1SC1CCCCC1 | nt | 77* | nt | 18 | 94* | nt
COc1cc(C(=O)NCCCN(C)C)ccc1OCC(=O)Nc1cccc(C(F)(F)F)c1 | 0 | -1 | 11 | 10 | 4 | 4
Cc1nc(NC(=O)c2ccccc2)sc1-c1csc(NCc2ccco2)n1 | -12 | 4 | nt | 53* | -5 | nt
COC(=O)c1sc(-c2ccc(C(C)(C)C)cc2)cc1NC(=O)CSCC(=O)O | -4 | 9 | 5 | 20 | 3 | 49*
Nn1cnnc1N/N=C/c1ccccc1C(F)(F)F | -13 | 2 | -1 | 30 | 4 | 12
COc1ccccc1N1CCN(Cc2ccco2)CC1 | -5 | -22 | 13 | 12 | -2 | -7
Nc1cc2c(cc1Br)-c1ccc(F)cc1C2O (stereo not drawn) | nt | nt | 21 | nt | nt | -2
C=CCc1cc(Cl)ccc1OCCOCCNC(C)CC (stereo not drawn) | 6 | -16 | 5 | 4 | -9 | -11
CCOC(=O)/C(=C\c1ccc(N2CCC(c3ccccc3)=N2)cc1)C(C)=O | nt | nt | 10 | nt | nt | -4
O=C1c2ccccc2/C(=C\c2ccc(O[C@@H]3CCCCO3)cc2)N1c1ccccc1 | nt | nt | 4 | nt | nt | 34
Cc1ccc(NC(=O)CCSc2nnnn2-c2ccc3c(c2)OCO3)cc1C | -15 | -19 | -1 | 71* | -8 | 9
O=C(Nc1nnc(CSCc2ccccc2F)s1)c1cccc([N+](=O)[O-])c1 | 17 | -17 | 3 | 43* | -4 | 10
CN(C(=O)COC(=O)CCCN1C(=O)c2cccc3cccc(c23)C1=O)C1CCS(=O)(=O)C1 (stereo not drawn) | nt | -23 | 0 | 67* | -12 | -5
O=C(NC(=S)NC1C2CC3CC(C2)CC1C3)c1ccccc1 (stereo not drawn) | -24 | -26 | 8 | 52 | -20 | -47
COC(=O)C[C@H]1CC[C@@H](NC(=O)Nc2c(C)noc2C)[C@@H](CO)O1 | nt | nt | 0 | nt | nt | -17
Cc1cc(/C=C2\C(=N)N3N=C(C(C)C)SC3=NC2=O)c(C)n1Cc1ccccc1 | -13 | 102* | 8 | 6 | 65* | 7
COc1ccc(-c2cc(C(=O)N3CCCC(C(F)(F)F)C3)c3ccccc3n2)cc1OC (stereo not drawn) | nt | -32 | 14 | 25 | -18 | 50*
